Converted amounts (≈) assume the structure as drawn.
Assays:
Staphylococcus aureus [1] = assay: Antibacterial activity against aminoglycoside-susceptible Staphylococcus aureus ATCC 25923 after 12 to 18 hrs; format: functional
How it was run: (§1)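 Broth microdilution. Bacterial suspension adjusted with broth to absorbance 0.08–0.1 at 625 nm, diluted further in broth, and mixed in wells with 2-fold serial dilutions of compound. Plates incubated at 35°C for 12–18 h. MIC is the lowest concentration inhibiting growth; each determination repeated at least three times.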

Escherichia coli [2] = assay: Antibacterial activity against Escherichia coli TG1 pET28a plasmid encoded for APH(3')-3a after 12 to 18 hrs; format: functional; how it was run: as §1
Escherichia coli [3] = assay: Antibacterial activity against aminoglycoside-susceptible Escherichia coli ATCC 25922 after 12 to 18 hrs; format: functional; how it was run: as §1
Escherichia coli [4] = assay: Antibacterial activity against Escherichia coli TG1 pSF815 plasmid encoded for AAC(6')/APH(2') after 12 to 18 hrs; format: functional; how it was run: as §1
Escherichia coli [5] = assay: Antibacterial activity against Escherichia coli TG1 pTZ19U-3 plasmid encoded for APH(3')-1 after 12 to 18 hrs; format: functional; how it was run: as §1
Escherichia coli [6] = assay: Antibacterial activity against aminoglycoside-susceptible Escherichia coli TG1 after 12 to 18 hrs; format: functional; how it was run: as §1
Enterococcus [7] = assay: Activity of Enterococcus APH(3')-3a
Enterococcus [8] = assay: Ratio of kcat to Km of Enterococcus APH(3')-3a
Staphylococcus aureus [9] = assay: Antibacterial activity against methicillin-resistant Staphylococcus aureus ATCC 33591 after 12 to 18 hrs; format: functional
How it was run: (§2)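 Broth microdilution MIC. Culture diluted with broth to an absorbance of 0.08–0.1 at 625 nm. 100 μL of this was diluted into 10 mL broth and dispensed into 96-well plates. Each well received 50 μL inoculum plus 50 μL of a 2-fold compound dilution series. Plates were incubated at 35°C for 12–18 h. MIC is the lowest concentration that inhibits growth, from at least three repeats.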

Enterococcus faecalis [10] = assay: Antibacterial activity against vancomycin-susceptible and aminoglycosides-resistant Enterococcus faecalis ATCC 29212 after 12 to 18 hrs; format: functional; how it was run: as §2
Enterococcus faecalis [11] = assay: Antibacterial activity against vancomycin-resistant Enterococcus faecalis ATCC 51299 expressing vanB, ant(6)-1, aac(6')-aph(2') resistant gene after 12 to 18 hrs; format: functional; how it was run: as §2
Klebsiella pneumoniae [12] = assay: Antibacterial activity against multidrug-resistant Klebsiella pneumoniae ATCC 700603 isolate after 12 to 18 hrs; format: functional; how it was run: as §2
Klebsiella pneumoniae [13] = assay: Antibacterial activity against ampicillin-resistant and aminoglycosides-susceptible Klebsiella pneumoniae ATCC 13883 after 12 to 18 hrs; format: functional; how it was run: as §2
Pseudomonas aeruginosa = assay: Antibacterial activity against aminoglycosides-resistant Pseudomonas aeruginosa ATCC 27853 expressing APH(3')-2b after 12 to 18 hrs; format: functional; how it was run: as §2

Molecule `NCCCC[C@H](N)C(=O)NC[C@H]1O[C@@H](O[C@@H]2[C@@H](O)[C@H](N)C[C@H](N)[C@H]2O[C@H]2O[C@H](CN)[C@@H](O)[C@H](O)[C@H]2N)[C@H](O)[C@@H]1O[C@H]1O[C@@H](CN)[C@@H](O)[C@H](O)[C@H]1N` has an MIC (Staphylococcus aureus [1]) of 2 µg/mL (≈ 2.7 µM), an MIC (Escherichia coli [2]) of 32 µg/mL (≈ 43.1 µM) and an MIC (Escherichia coli [3]) of 16 µg/mL (≈ 21.6 µM). For the same molecule, the MIC (Escherichia coli [4]) was 32 µg/mL (≈ 43.1 µM), the MIC (Escherichia coli [5]) was 125 µg/mL (≈ 168 µM) and the MIC (Escherichia coli [6]) was 16 µg/mL (≈ 21.6 µM). The Km (Enterococcus [7]) was 78 µM, the Vmax (Enterococcus [7]) was 0.79 µmol/min/mg and the kcat (Enterococcus [7]) was 0.4 s⁻¹. The kcat/Km (Enterococcus [8]) was 0.51 ×10⁴ /M/s.
`NC[C@@H]1O[C@H](O[C@H]2[C@@H](O)[C@H](O[C@@H]3[C@@H](O)[C@H](N)C[C@H](N)[C@H]3O[C@H]3O[C@H](CN)[C@@H](O)[C@H](O)[C@H]3N)O[C@@H]2CNC(=O)c2cc(-c3ccccc3)nc3ccccc23)[C@H](N)[C@@H](O)[C@@H]1O` gave an MIC (Staphylococcus aureus [1]) of 4 µg/mL (≈ 4.73 µM), an MIC (Escherichia coli [2]) of 32 µg/mL (≈ 37.9 µM) and an MIC (Escherichia coli [3]) of 8 µg/mL (≈ 9.47 µM). It also gave an MIC (Escherichia coli [4]) of 16 µg/mL (≈ 18.9 µM), an MIC (Escherichia coli [5]) of at least 2000 µg/mL and an MIC (Escherichia coli [6]) of 8 µg/mL (≈ 9.47 µM). For the same molecule, the Km (Enterococcus [7]) was 400 µM, the Vmax (Enterococcus [7]) was 0.38 µmol/min/mg and the kcat (Enterococcus [7]) was 0.19 s⁻¹. The kcat/Km (Enterococcus [8]) was 0.048 ×10⁴ /M/s.
In the case of `CC(=O)NCC1CN(Cc2cn(C[C@H]3O[C@@H](O[C@@H]4[C@@H](O)[C@H](N)C[C@H](N)[C@H]4O[C@H]4O[C@H](CN)[C@@H](O)[C@H](O)[C@H]4N)[C@H](O)[C@@H]3O[C@H]3O[C@@H](CN)[C@@H](O)[C@H](O)[C@H]3N)nn2)C(=O)O1` (stereo partly specified), the MIC (Staphylococcus aureus [1]) is reported as 4 µg/mL (≈ 4.79 µM), the MIC (Escherichia coli [2]) is reported as 125 µg/mL (≈ 150 µM) and the MIC (Escherichia coli [3]) is reported as 32 µg/mL (≈ 38.3 µM). For the same molecule, the MIC (Escherichia coli [4]) was 32 µg/mL (≈ 38.3 µM), the MIC (Escherichia coli [5]) was at least 2000 µg/mL and the MIC (Escherichia coli [6]) was 16 µg/mL (≈ 19.1 µM). It also gave a Km (Enterococcus [7]) of 160 µM, a Vmax (Enterococcus [7]) of 0.41 µmol/min/mg and a kcat (Enterococcus [7]) of 0.21 s⁻¹. It also gave a kcat/Km (Enterococcus [8]) of 0.13 ×10⁴ /M/s.
Molecule `NCC[C@H](O)C(=O)NC[C@H]1O[C@@H](O[C@@H]2[C@@H](O)[C@H](N)C[C@H](N)[C@H]2O[C@H]2O[C@H](CN)[C@@H](O)[C@H](O)[C@H]2N)[C@H](O)[C@@H]1O[C@H]1O[C@@H](CN)[C@@H](O)[C@H](O)[C@H]1N` has an MIC (Staphylococcus aureus [1]) of 1 µg/mL (≈ 1.4 µM), an MIC (Escherichia coli [2]) of 125 µg/mL (≈ 175 µM) and an MIC (Escherichia coli [3]) of 8 µg/mL (≈ 11.2 µM). For the same molecule, the MIC (Escherichia coli [4]) was 16 µg/mL (≈ 22.4 µM), the MIC (Escherichia coli [5]) was at least 2000 µg/mL and the MIC (Escherichia coli [6]) was 16 µg/mL (≈ 22.4 µM). For the same molecule, the Km (Enterococcus [7]) was 50 µM, the Vmax (Enterococcus [7]) was 0.93 µmol/min/mg and the kcat (Enterococcus [7]) was 0.47 s⁻¹. For the same molecule, the kcat/Km (Enterococcus [8]) was 0.94 ×10⁴ /M/s.
Work on `NC[C@@H]1O[C@H](O[C@H]2[C@@H](O)[C@H](O[C@@H]3[C@@H](O)[C@H](N)C[C@H](N)[C@H]3O[C@H]3O[C@H](CN)[C@@H](O)[C@H](O)[C@H]3N)O[C@@H]2CNC(=O)CCC(=O)O)[C@H](N)[C@@H](O)[C@@H]1O` yielded an MIC (Staphylococcus aureus [1]) of 8 µg/mL (≈ 11.2 µM), an MIC (Escherichia coli [2]) of 250 µg/mL (≈ 350 µM) and an MIC (Escherichia coli [3]) of 64 µg/mL (≈ 89.7 µM). It also gave an MIC (Escherichia coli [4]) of 64 µg/mL (≈ 89.7 µM), an MIC (Escherichia coli [5]) of at least 2000 µg/mL and an MIC (Escherichia coli [6]) of 32 µg/mL (≈ 44.8 µM). For the same molecule, the Km (Enterococcus [7]) was 53 µM, the Vmax (Enterococcus [7]) was 0.86 µmol/min/mg and the kcat (Enterococcus [7]) was 0.43 s⁻¹. It also gave a kcat/Km (Enterococcus [8]) of 0.81 ×10⁴ /M/s.
In the case of `CNCc1cn(C[C@H]2O[C@@H](O[C@@H]3[C@@H](O)[C@H](N)C[C@H](N)[C@H]3O[C@H]3O[C@H](CN)[C@@H](O)[C@H](O)[C@H]3N)[C@H](O)[C@@H]2O[C@H]2O[C@@H](CN)[C@@H](O)[C@H](O)[C@H]2N)nn1`, the MIC (Staphylococcus aureus [1]) is reported as 1 µg/mL (≈ 1.41 µM), the MIC (Escherichia coli [2]) is reported as 125 µg/mL (≈ 176 µM) and the MIC (Escherichia coli [3]) is reported as 8 µg/mL (≈ 11.3 µM). It also gave an MIC (Escherichia coli [4]) of 16 µg/mL (≈ 22.6 µM), an MIC (Escherichia coli [5]) of at least 2000 µg/mL and an MIC (Escherichia coli [6]) of 16 µg/mL (≈ 22.6 µM). The Km (Enterococcus [7]) was 100 µM, the Vmax (Enterococcus [7]) was 0.72 µmol/min/mg and the kcat (Enterococcus [7]) was 0.36 s⁻¹. It also gave a kcat/Km (Enterococcus [8]) of 0.36 ×10⁴ /M/s.
For `C[C@@H](N)C(=O)NC[C@H]1O[C@@H](O[C@@H]2[C@@H](O)[C@H](N)C[C@H](N)[C@H]2O[C@H]2O[C@H](CN)[C@@H](O)[C@H](O)[C@H]2N)[C@H](O)[C@@H]1O[C@H]1O[C@@H](CN)[C@@H](O)[C@H](O)[C@H]1N`, the MIC (Staphylococcus aureus [1]) was 1 µg/mL (≈ 1.46 µM), the MIC (Escherichia coli [2]) was 64 µg/mL (≈ 93.5 µM) and the MIC (Escherichia coli [3]) was 16 µg/mL (≈ 23.4 µM). The MIC (Escherichia coli [4]) was 16 µg/mL (≈ 23.4 µM), the MIC (Escherichia coli [5]) was at least 2000 µg/mL and the MIC (Escherichia coli [6]) was 16 µg/mL (≈ 23.4 µM). For the same molecule, the Km (Enterococcus [7]) was 63 µM, the Vmax (Enterococcus [7]) was 0.82 µmol/min/mg and the kcat (Enterococcus [7]) was 0.41 s⁻¹. For the same molecule, the kcat/Km (Enterococcus [8]) was 0.65 ×10⁴ /M/s.
Work on `NCC(=O)NCC(=O)NC[C@H]1O[C@@H](O[C@@H]2[C@@H](O)[C@H](N)C[C@H](N)[C@H]2O[C@H]2O[C@H](CN)[C@@H](O)[C@H](O)[C@H]2N)[C@H](O)[C@@H]1O[C@H]1O[C@@H](CN)[C@@H](O)[C@H](O)[C@H]1N` yielded an MIC (Staphylococcus aureus [1]) of 2 µg/mL (≈ 2.75 µM), an MIC (Staphylococcus aureus [9]) of 32 µg/mL (≈ 44 µM) and an MIC (Escherichia coli [3]) of 16 µg/mL (≈ 22 µM). It also gave an MIC (Enterococcus faecalis [10]) of 64 µg/mL (≈ 87.9 µM), an MIC (Enterococcus faecalis [11]) of at least 250 µg/mL and an MIC (Escherichia coli [4]) of 16 µg/mL (≈ 22 µM). For the same molecule, the MIC (Escherichia coli [5]) was 125 µg/mL (≈ 172 µM), the MIC (Klebsiella pneumoniae [12]) was 8 µg/mL (≈ 11 µM) and the MIC (Klebsiella pneumoniae [13]) was 4 µg/mL (≈ 5.5 µM). It also gave an MIC (Escherichia coli [6]) of 16 µg/mL (≈ 22 µM) and an MIC (Pseudomonas aeruginosa) of 16 µg/mL (≈ 22 µM).
For GENTAMICIN, the MIC (Staphylococcus aureus [9]) was 2 µg/mL, the MIC (Enterococcus faecalis [10]) was 8 µg/mL and the MIC (Enterococcus faecalis [11]) was over 250 µg/mL. For the same molecule, the MIC (Klebsiella pneumoniae [12]) was 8 µg/mL and the MIC (Klebsiella pneumoniae [13]) was 1 µg/mL.

Source: ChEMBL document CHEMBL1140232, “Surprising alteration of antibacterial activity of 5"-modified neomycin against resistant bacteria” (2008)
